ChEMBL document CHEMBL1128174, “Enhanced D1 affinity in a series of piperazine ring substituted 1-piperazino-3-arylindans with potential atypical antipsychotic activity” (J Med Chem, 1995)

How the values were obtained:
[1] = molecular target: T1, Adrenergic receptor alpha-1 (Rattus norvegicus, UniProt P15823+P23944+P43140); assay: Binding affinity against Alpha-1 adrenergic receptor, activity is expressed as IC50 values; assay type: protein assay
T1 sequence (P15823 whole entry): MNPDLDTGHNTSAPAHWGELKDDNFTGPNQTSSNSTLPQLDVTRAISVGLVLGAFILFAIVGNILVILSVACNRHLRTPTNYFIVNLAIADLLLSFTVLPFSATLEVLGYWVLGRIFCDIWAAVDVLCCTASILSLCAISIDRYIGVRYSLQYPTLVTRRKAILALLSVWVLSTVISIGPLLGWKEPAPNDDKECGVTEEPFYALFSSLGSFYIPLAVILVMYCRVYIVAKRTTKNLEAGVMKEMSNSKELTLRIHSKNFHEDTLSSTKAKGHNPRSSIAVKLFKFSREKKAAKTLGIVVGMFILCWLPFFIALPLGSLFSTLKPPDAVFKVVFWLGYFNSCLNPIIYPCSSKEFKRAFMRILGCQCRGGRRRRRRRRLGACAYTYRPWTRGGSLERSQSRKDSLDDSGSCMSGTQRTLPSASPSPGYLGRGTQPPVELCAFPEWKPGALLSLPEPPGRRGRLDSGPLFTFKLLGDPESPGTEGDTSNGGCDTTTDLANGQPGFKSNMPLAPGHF
T1 sequence (P23944 whole entry): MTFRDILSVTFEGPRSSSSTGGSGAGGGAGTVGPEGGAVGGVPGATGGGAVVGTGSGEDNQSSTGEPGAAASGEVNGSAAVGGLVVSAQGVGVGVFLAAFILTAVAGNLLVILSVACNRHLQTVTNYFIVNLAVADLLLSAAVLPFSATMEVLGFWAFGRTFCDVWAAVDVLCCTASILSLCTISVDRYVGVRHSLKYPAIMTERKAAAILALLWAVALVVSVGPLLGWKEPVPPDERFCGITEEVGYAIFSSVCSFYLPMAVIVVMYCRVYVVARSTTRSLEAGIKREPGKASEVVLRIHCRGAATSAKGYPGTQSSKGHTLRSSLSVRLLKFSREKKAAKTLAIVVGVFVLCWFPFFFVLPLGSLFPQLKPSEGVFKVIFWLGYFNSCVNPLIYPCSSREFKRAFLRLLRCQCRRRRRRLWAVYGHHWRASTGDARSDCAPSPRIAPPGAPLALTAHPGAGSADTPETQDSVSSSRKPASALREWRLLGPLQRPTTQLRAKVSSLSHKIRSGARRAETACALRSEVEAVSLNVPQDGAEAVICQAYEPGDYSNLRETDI
T1 sequence (P43140 whole entry): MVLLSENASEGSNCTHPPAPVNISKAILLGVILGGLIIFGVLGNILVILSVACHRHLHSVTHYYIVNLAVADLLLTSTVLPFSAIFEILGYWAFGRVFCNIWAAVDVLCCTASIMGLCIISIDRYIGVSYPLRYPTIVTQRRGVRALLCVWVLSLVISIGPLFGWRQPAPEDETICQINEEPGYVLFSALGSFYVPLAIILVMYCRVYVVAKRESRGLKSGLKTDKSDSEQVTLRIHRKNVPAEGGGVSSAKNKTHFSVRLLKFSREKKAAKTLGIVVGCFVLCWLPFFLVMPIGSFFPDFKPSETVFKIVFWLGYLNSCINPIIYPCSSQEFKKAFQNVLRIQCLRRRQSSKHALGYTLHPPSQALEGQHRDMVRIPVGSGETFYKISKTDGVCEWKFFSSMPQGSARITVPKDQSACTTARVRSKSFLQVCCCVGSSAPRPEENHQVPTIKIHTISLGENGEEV

Mus musculus = species: Mus musculus; assay: Antagonism of methyl phenidate-induced gnawing behavior in mice; assay type: functional
Outline: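 Test compound given ip (or sc) 2 h before methyl phenidate (60 mg/kg); mice housed in pairs on corrugated cardboard in gnawing cages, 5–9 pairs per dose.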

Rattus norvegicus [2] = species: Rattus norvegicus; assay: Cataleptogenic effect in rats; assay type: functional
Outline: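 Rats scored on a vertical wire grid hourly 1–6 h after dosing; catalepsy counted when immobility lasted at least 15 s.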

D(2) dopamine receptor = D(2) dopamine receptor (Rattus norvegicus, UniProt P61169); assay: Binding affinity against dopamine receptor D2
Chain of D(2) dopamine receptor (P61169 whole entry): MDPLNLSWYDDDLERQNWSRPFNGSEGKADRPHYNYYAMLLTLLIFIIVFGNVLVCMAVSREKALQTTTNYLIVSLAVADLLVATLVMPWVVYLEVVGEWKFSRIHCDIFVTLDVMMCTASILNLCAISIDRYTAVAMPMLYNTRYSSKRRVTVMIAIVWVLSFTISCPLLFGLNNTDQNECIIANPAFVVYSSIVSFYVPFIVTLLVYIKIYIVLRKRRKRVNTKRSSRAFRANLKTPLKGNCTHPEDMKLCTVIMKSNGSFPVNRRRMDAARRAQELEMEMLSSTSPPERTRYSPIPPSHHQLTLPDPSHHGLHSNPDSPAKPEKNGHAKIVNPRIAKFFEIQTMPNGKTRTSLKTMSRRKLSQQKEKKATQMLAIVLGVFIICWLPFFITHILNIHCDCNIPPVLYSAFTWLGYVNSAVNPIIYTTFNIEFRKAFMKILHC

D(1A) dopamine receptor [3] = molecular target: T2, D(1A) dopamine receptor (Rattus norvegicus, UniProt P18901); assay: The compound was tested for the binding affinity against Dopamine receptor D1 activity is expressed as IC50 values.
T2 sequence (P18901 whole entry): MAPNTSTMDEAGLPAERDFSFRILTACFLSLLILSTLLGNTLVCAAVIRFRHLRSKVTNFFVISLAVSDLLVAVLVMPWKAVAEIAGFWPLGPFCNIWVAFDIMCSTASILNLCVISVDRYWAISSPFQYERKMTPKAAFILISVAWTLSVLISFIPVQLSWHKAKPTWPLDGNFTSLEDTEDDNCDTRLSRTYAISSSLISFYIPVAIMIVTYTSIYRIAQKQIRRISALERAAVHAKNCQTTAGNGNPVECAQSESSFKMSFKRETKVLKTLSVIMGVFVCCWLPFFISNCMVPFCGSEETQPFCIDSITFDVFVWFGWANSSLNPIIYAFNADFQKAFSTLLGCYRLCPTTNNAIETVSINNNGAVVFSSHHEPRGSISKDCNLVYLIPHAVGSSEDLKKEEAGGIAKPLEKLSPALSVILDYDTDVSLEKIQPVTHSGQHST
Outline: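 [3H]SCH 23390 displaced from rat striatal membrane preparations; IC50 read from log-concentration–effect curves, two complete curves of five test concentrations run in triplicate over three decades.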

[4] = molecular target: 5-hydroxytryptamine receptor 2A (Rattus norvegicus, UniProt P14842); assay: Binding affinity for 5-hydroxytryptamine 2A receptor, activity is expressed as IC50 values.
Chain of 5-hydroxytryptamine receptor 2A (P14842 whole entry): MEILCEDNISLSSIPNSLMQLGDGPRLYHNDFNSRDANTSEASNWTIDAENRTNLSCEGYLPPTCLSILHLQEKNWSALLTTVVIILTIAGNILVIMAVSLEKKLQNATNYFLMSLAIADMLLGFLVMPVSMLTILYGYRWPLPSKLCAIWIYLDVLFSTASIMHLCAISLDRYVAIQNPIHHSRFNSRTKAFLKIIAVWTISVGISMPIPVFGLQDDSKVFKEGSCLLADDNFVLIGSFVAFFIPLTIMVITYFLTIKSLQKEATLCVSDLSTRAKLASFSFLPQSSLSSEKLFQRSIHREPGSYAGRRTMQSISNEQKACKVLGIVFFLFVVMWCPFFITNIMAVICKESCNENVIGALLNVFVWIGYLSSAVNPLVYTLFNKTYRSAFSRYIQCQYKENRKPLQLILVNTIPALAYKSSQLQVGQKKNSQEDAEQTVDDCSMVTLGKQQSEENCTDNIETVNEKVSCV

Rattus norvegicus [5] = species: Rattus norvegicus; assay: In vitro inhibition of [3H]5-HT uptake in rat brain (minus pons, medulla oblongata and cerebellum) homogenates.; assay type: functional
Rattus norvegicus [6] = species: Rattus norvegicus; assay: In vitro inhibition of [3H]NE uptake in rat occipital lobe (plus temporal cortex) homogenates.; assay type: functional
Rattus norvegicus [7] = species: Rattus norvegicus; assay: In vitro inhibition of [3H]dopamine uptake in rat corpus striatum homogenates.; assay type: functional
D(1A) dopamine receptor [8] = molecular target: T2, D(1A) dopamine receptor; assay: Binding affinity for dopamine receptor D1, activity is expressed as IC50 values.
[9] = Rattus norvegicus, read-out: ED50

IC50 (D(1A) dopamine receptor [3])	SMILES	IC50 [1]	ED50 (Mus musculus; Mus musculus, read-out: ED50)	ED50 (Rattus norvegicus [2]; [9])	IC50 (D(2) dopamine receptor)	IC50 [4]	IC50 (Rattus norvegicus [5]; Rattus norvegicus)	IC50 (Rattus norvegicus [6])	IC50 (Rattus norvegicus [7])	IC50 (D(1A) dopamine receptor [8])	ED50 (Mus musculus)	ED50 (Rattus norvegicus [2])	IC50 (Rattus norvegicus [5])
	CN1CCN(C2CC(c3ccsc3)c3ccc(Cl)cc32)CC1(C)C (stereo unspecified)	14 nM	1.3 µmol/kg	44 µmol/kg									
	CN1CCN(C2CC(c3ccc(F)cc3)c3cc(Cl)ccc32)CC1(C)C (stereo unspecified)	94 nM	> 110 µmol/kg										
	CN1CCN(C2CC(c3ccc(F)cc3)c3cccc(F)c32)CC1(C)C (stereo unspecified)	15 nM	6.9 µmol/kg	> 90 µmol/kg									
480 nM	CN1CCN(C2CC(c3ccccc3)c3ccccc32)CC1 (stereo unspecified)				690 nM								
8.3 nM	OCCN1CCN(C2CC(c3ccc(F)cc3)c3ccc(Cl)cc32)CC1 (stereo unspecified)												
1800 nM	OCCN1CCN(C2CC(c3ccc(F)cc3)c3cc(Cl)ccc32)CC1 (stereo unspecified)												
2000 nM	OCCN1CCN(C2CC(c3ccc(F)cc3)c3c(Cl)cccc32)CC1 (stereo unspecified)												
	CN1CCN(C2CC(c3ccc(F)cc3)c3ccccc32)CC1(C)C (single isomer, unassigned; (+))				4900 nM	650 nM	5200 nM	76 nM	25 nM	250 nM			
	CN1CCN(C2CC(c3ccccc3)c3ccc(Cl)cc32)CC1(C)C (single isomer, unassigned; (-))	10 nM			9.5 nM	4.4 nM		1700 nM	390 nM	1.1 nM	8.8 µM/kg	>85 µM/kg	4000 nM
	CC1(C)CN(C2CC(c3ccsc3)c3ccc(Cl)cc32)CCN1 (single isomer, unassigned; (-))	25 nM	11 µmol/kg	> 49 µmol/kg	7.1 nM	1.9 nM		4000 nM	2700 nM	0.84 nM			4500 nM
	CN1CCN(C2CC(c3ccccc3)c3ccc(Cl)cc32)CC1(C)C (stereo in doubt; 38)	23 nM		> 76 µmol/kg							24 µM/kg		
	CN1CCN(C2CC(c3ccc(F)cc3)c3ccc(F)cc32)CC1(C)C (stereo in doubt; 40)	12 nM									2.1 µM/kg	>68 µM/kg	
	CC1(C)CN(C2CC(c3ccc(F)cc3)c3ccc(Cl)cc32)CCN1 (stereo in doubt; 41)	39 nM	6.7 µmol/kg	> 48 µmol/kg									
	CN1CCN(C2CC(c3ccccc3)c3ccc(Cl)cc32)CC1(C)C (stereo in doubt; (+)-38)				260 nM	68 nM	5300 nM	26 nM	7.5 nM	15 nM			
	CN1CCN(C2CC(c3ccc(F)cc3)c3ccc(F)cc32)CC1(C)C (stereo in doubt; (+)-40)				1500 nM	360 nM		20 nM	7.1 nM	88 nM			3700 nM
	CC1(C)CN(C2CC(c3ccsc3)c3ccc(Cl)cc32)CCN1 (stereo in doubt; (+)-54)				6700 nM	1100 nM		73 nM	27 nM	440 nM			2000 nM
	CN1CCN(C2CC(c3ccc(F)cc3)c3ccccc32)CC1(C)C (stereo in doubt; (-)-39)	4.4 nM			12 nM	2.9 nM		17000 nM	5200 nM	2.5 nM	7.2 µM/kg	>44 µM/kg	10000 nM
	CN1CCN(C2CC(c3ccc(F)cc3)c3ccc(F)cc32)CC1(C)C (stereo in doubt; (-)-40)	4.7 nM		42 µmol/kg	6.8 nM	1.9 nM		> 10000 nM	4000 nM	0.71 nM	1 µM/kg		12000 nM
	CC1(C)CN(C2CC(c3ccc(F)cc3)c3ccc(Cl)cc32)CCN1 (stereo in doubt; (-)-41)	12 nM			9 nM	3.7 nM		2200 nM	400 nM	1.1 nM	5.6 µM/kg	>84 µM/kg	1800 nM
